Data set [1] can be described thus: Aqueous solubility of the compound. The format is physicochemical. The method in brief:
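Aqueous solubility measured at pH 2.3, 6.1, 7.3 and 8.5, in µg/mL.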

Data set [2] addresses Human immunodeficiency virus type 1 integrase (Human immunodeficiency virus 1, UniProt Q7ZJM1). In words: Inhibition of HIV1 integrase strand transfer activity.
Data set [3] can be described thus: Clearance in Sprague-Dawley rat at 1 mg/kg, iv after 4 hrs. The class given is ADME, organism-based. Conditions: in vivo. The method in brief:
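Male Sprague-Dawley rats given 1 mpk IV in PEG400/ethanol (90:10); blood sampled at 5 and 30 min and 1, 2 and 4 h post-dose; clearance from plasma profile.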

Structures are written as SMILES. Where only a bound is given, the exact number is not on record here.

Chain of Human immunodeficiency virus type 1 integrase (Q7ZJM1 whole entry): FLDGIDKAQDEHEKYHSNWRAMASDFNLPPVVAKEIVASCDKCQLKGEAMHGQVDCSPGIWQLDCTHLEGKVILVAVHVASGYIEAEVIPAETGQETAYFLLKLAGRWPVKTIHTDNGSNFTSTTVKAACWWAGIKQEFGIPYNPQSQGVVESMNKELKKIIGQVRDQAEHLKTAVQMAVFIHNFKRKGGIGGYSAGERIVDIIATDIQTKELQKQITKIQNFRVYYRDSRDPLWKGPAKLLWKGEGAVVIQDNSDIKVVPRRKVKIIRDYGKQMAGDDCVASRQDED

`CN(C)S(=O)(=O)c1cc(F)ccc1CNC(=O)c1nc2n(c(=O)c1O)CCCC21CCCC1`: the solubility (as a rule, the dissolved amount per volume that the medium holds) in data set [1] was no more than 5 µg/mL. The IC50 (as a rule, the concentration at which inhibition is half-maximal) in data set [2] stood at 6 nM. `CC1(C)OCCn2c1nc(C(=O)NCc1ccc(F)cc1N1CCCCS1(=O)=O)c(O)c2=O` had an IC50 in data set [2] of 9 nM. For the same compound, the clearance (commonly a measure of how efficiently the substance is removed, as volume per time) in data set [3] worked out at 38 mL/min/kg. Compound `CC1(C)OCCn2c1nc(C(=O)NCc1ccc(F)cc1Cl)c(O)c2=O` yielded an IC50 in data set [2] of 10 nM. As to `CC1(C)OCCn2c1nc(C(=O)NCc1ccc(F)c(Cl)c1)c(O)c2=O`, the IC50 in data set [2] came to 3 nM.

Values taken from ChEMBL document CHEMBL4118197, “The discovery and preclinical evaluation of BMS-707035, a potent HIV-1 integrase strand transfer inhibitor” (Bioorg Med Chem Lett, 2018).
